Experimental data taken from ChEMBL document CHEMBL4304819, “Natural product pectolinarigenin exhibits potent anti-metastatic activity in colorectal carcinoma cells in vitro and in vivo” (2019).
Activity calls are given as the source filed them. The rule behind the calls is not given here.

Columns and labels:
SW48 [1] = experiment: Antiproliferative activity against human SW48 cells assessed as reduction in cell viability up to 40 uM by MTT assay; type: functional, cell-based; conditions: TDE = time-dependent effect
How it was run: (§1)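 Exponentially growing cells (2–6 × 10^3 per well) seeded in 96-well plates for 24 h, then exposed to 0, 2.5, 5, 10, 20, 40 µM for 24, 48 and 72 h. MTT (5 mg/mL stock) added 2–4 h at 37 °C; formazan dissolved in DMSO, absorbance at 570 nm. Three independent experiments.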

HCT-116 [2] = experiment: Induction of apoptosis in human HCT116 cells assessed as late apoptotic cells at 20 uM after 48 hrs by Annexin V-FITC/propidium iodide staining-based flow cytometric analysis (reference value: 3.87 %); type: functional
How it was run: (§2)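 Cells (1–2 × 10^5 per well) seeded in six-well plates 24 h, treated at 0–40 μM for 24 h or 48 h, harvested, washed twice in cold PBS, stained with Annexin V-FITC/PI and analysed by flow cytometry; early (Annexin V only) and late (Annexin V and PI) apoptotic fractions quantified; three experiments.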

CT26 [3] = experiment: Inhibition of colony formation in mouse CT26 cells assessed as reduction in size of colonies up to 40 uM incubated for 24 hrs supplemented with fresh medium containing compound every 3 days for 12 days by crystal violet staining-based microscopic analysis; type: functional, cell-based
How it was run: (§3)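 400–800 cells per well seeded in 6-well plates; after 24 h, PEC (0–40 μM) added. Medium with or without compound replaced every three days for 12 days. Colonies washed in cold PBS, fixed in methanol, stained 15 min with 0.5% crystal violet and counted under a microscope. Mean ± SD of three experiments.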

CT26 [4] = experiment: Induction of apoptosis in mouse CT26 cells assessed as increase in Bax protein expression up to 40 uM after 48 hrs by Western blot analysis; type: functional, cell-based
How it was run: (§4)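 CT26 cells exposed 48 h to PEC at 0, 10, 20 and 40 μM, washed twice in cold PBS, lysed in RIPA. Protein measured by Lowry and equalized, run on SDS-PAGE, blotted to PVDF. Blocked 1 h at 37 °C, primary antibodies (Bax, Bcl-2, pro-caspase-3, cleaved caspase-3) overnight at 4 °C, secondary 1 h, ECL detection, densitometry.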

CT26 [5] = experiment: (§5) Antimetastatic activity against mouse CT26 cells allografted in Balb/c mouse assessed as decrease in CD11b-positive/Gr1-positive myeloid cells level in tumour at 25 mg/kg, ip administered daily for 14 days starting from 6 days post implantation flow cytometric analysis (reference value: 10 %); type: functional; parameters: scale not given: the % may be the effect or the level left
CT26 [6] = experiment: Induction of apoptosis in mouse CT26 cells assessed as necrotic cells at 40 uM after 48 hrs by Annexin V-FITC/propidium iodide staining-based flow cytometric analysis (reference value: 1.80 %); type: functional
How it was run: (§6)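 CT26 cells seeded at 1–2 × 10^5 per well in six-well plates for 24 h, then exposed to PEC (0–40 μM) for 24 or 48 h. Cells harvested, washed twice in cold PBS, stained with Annexin V-FITC/PI and read by flow cytometry. Early apoptotic = Annexin V+ only; late apoptotic = Annexin V+/PI+. Mean ± SD of three experiments.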

CT26 [7] = experiment: Induction of apoptosis in mouse CT26 cells assessed as viable cells at 20 uM after 48 hrs by Annexin V-FITC/propidium iodide staining-based flow cytometric analysis (reference value: 88.9 %); type: functional; conditions: CT26, 48 h, read-out: Activity; how it was run: as §6
CT26 [8] = experiment: Antiproliferative activity against mouse CT26 cells assessed as inhibition of cell viability up to 40 uM by MTT assay; type: functional, cell-based; conditions: TDE = time-dependent effect; how it was run: as §1
CT26 [9] = experiment: as §5, with “peripheral blood” for “tumour”, “50” for “25”, “33.2” for “10”; type: functional; parameters: scale not given: the % may be the effect or the level left
CT26 [10] = experiment: Induction of apoptosis in mouse CT26 cells assessed as early apoptotic cells at 40 uM after 48 hrs by Annexin V-FITC/propidium iodide staining-based flow cytometric analysis (reference value: 2.84 %); type: functional; how it was run: as §6
CT26 [11] = experiment: Antimetastatic activity against ip dosed mouse CT26 cells allografted in Balb/c mouse assessed as reduction in number of tumour nodules administered daily for 14 days starting from 6 days post implantation; type: functional, organism-based
How it was run: (§7)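 Female BALB/c mice (6–8 weeks) injected ip with 5 × 10^5 CT26 cells; from day 6, randomized (eight per group) to ip vehicle, 25 or 50 mg/kg once daily for 14 days. Abdominal circumference and body weight every 3 days; abdominal nodules counted by eye and weighed; spleens assessed; paraffin tumour sections immunostained (Ki-67, MMP-9, p-Stat3) with DAB detection.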

SW48 [12] = experiment: Inhibition of colony formation in human SW48 cells assessed as reduction in number of colonies up to 40 uM incubated for 24 hrs supplemented with fresh medium containing compound every 3 days for 12 days by crystal violet staining-based microscopic analysis; type: functional, cell-based; how it was run: as §3
CT26 [13] = experiment: Induction of apoptosis in mouse CT26 cells assessed as late apoptotic cells at 20 uM after 48 hrs by Annexin V-FITC/propidium iodide staining-based flow cytometric analysis (reference value: 6.49 %); type: functional; how it was run: as §6
CT26 [14] = experiment: Induction of apoptosis in mouse CT26 cells assessed as increase in Bax/Bcl2 protein ratio up to 40 uM after 48 hrs by Western blot analysis; type: functional, cell-based; how it was run: as §4
HCT-116 [15] = experiment: Induction of apoptosis in human HCT116 cells assessed as early apoptotic cells at 10 uM after 48 hrs by Annexin V-FITC/propidium iodide staining-based flow cytometric analysis (reference value: 1.23 %); type: functional; how it was run: as §2
HCT-116 [16] = experiment: Induction of apoptosis in human HCT116 cells assessed as viable cells at 40 uM after 48 hrs by Annexin V-FITC/propidium iodide staining-based flow cytometric analysis (reference value: 86.7 %); type: functional; conditions: HCT-116, 48 h, read-out: Activity; how it was run: as §2
HCT-116 [17] = experiment: Induction of apoptosis in human HCT116 cells assessed as nuclear fragmentation up to 40 uM after 48 hrs by Hoechst 33258 staining-based fluorescent microscopic analysis; type: functional, cell-based
How it was run: (§8)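 Cells (1–2 × 10^5 per well) plated on 18-mm coverslips in six-well plates for 24 h, treated at various concentrations for 48 h, washed with cold PBS, fixed 15 min in 4% paraformaldehyde, stained with Hoechst 33258 (5 μg/ml); condensed/fragmented nuclei scored by fluorescence microscopy (10×); stained positive cells, mean ± SD of three experiments.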

HCT-116 [18] = experiment: Induction of apoptosis in human HCT116 cells assessed as appearance of condensed nuclei up to 40 uM after 48 hrs by Hoechst 33258 staining-based fluorescent microscopic analysis; type: functional, cell-based; how it was run: as §8
CT26 [19] = experiment: Induction of apoptosis in mouse CT26 cells assessed as viable cells at 40 uM after 48 hrs by Annexin V-FITC/propidium iodide staining-based flow cytometric analysis (reference value: 88.9 %); type: functional; conditions: CT26, 48 h, read-out: Activity; how it was run: as §6
CT26 [20] = experiment: Induction of apoptosis in mouse CT26 cells assessed as late apoptotic cells at 10 uM after 48 hrs by Annexin V-FITC/propidium iodide staining-based flow cytometric analysis (reference value: 6.49 %); type: functional; how it was run: as §6
HCT-116 [21] = experiment: Inhibition of colony formation in human HCT116 cells assessed as reduction in number of colonies up to 40 uM incubated for 24 hrs supplemented with fresh medium containing compound every 3 days for 12 days by crystal violet staining-based microscopic analysis; type: functional, cell-based; how it was run: as §3
CT26 [22] = experiment: Antimetastatic activity against mouse CT26 cells allografted in Balb/c mouse assessed as inhibition of MMP -9 protein expression in tumour tissue at 25 to 50 mg/kg, ip administered daily for 14 days starting from 6 days post implantation by immunohistochemical analysis; type: functional, organism-based; how it was run: as §7

COc1ccc(-c2cc(=O)c3c(O)c(OC)c(O)cc3o2)cc1 [PECTOLINARIGENIN]
inhibition (SW48 [1]): Tde
Activity (HCT-116 [2]): 7.36%
inhibition (CT26 [3]): Active
Activity (CT26 [4]): Active
Activity (CT26 [5]): 7.4%
Activity (CT26 [6]): 3.09%
viability at 20 µM (CT26 [7]): 77.5%
inhibition (CT26 [8]): Tde
Activity (CT26 [9]): 20.4%
Activity (CT26 [10]): 16.2%
Activity (CT26 [11]): Dose-dependent effect
inhibition (SW48 [12]): Active
Activity (CT26 [13]): 12.4%
Activity (CT26 [14]): Active
Activity (HCT-116 [15]): 5.08%
viability at 40 µM (HCT-116 [16]): 73.7%
Activity (HCT-116 [17]): Active
Activity (HCT-116 [18]): Active
viability at 40 µM (CT26 [19]): 67.3%
Activity (CT26 [20]): 15.5%
inhibition (HCT-116 [21]): Active
inhibition (CT26 [22]): Active
